WT yeast gro inh: growth inhibition of WT yeast, mitochondrial fusion screen. mitochondrial fusion phenotypic screen, WT strain. hit rate 2.1% among 190,000. inhibition, % at 10 µM; in the data active means inhibition above about 58%; tested in S. cerevisiae
Yeast lifespan up: extends the lifespan of yeast | S. cerevisiae growth with nicotinamide, OD615; deaD strain in restrictive glucose medium | inhibition of the nicotinamide effect, % at 10 µM | hit rate 0.68% among 130,000 | AID 775;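 active means inhibition above a set limit, placed 3 SD over the median of all compounds, cut at about 26% in these data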
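Test system: DeaD-strain S. cerevisiae / Buffer or medium: restrictive glucose medium / Also added: nicotinamide 1.5 mM / Doses: one concentration, 10 µM, DMSO 0.25% / Schedule: 48 h at 30 °C / Signal: OD615 measurement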
RAM network inh: inhibitors of the yeast RAM network; hit rate 1.8% among 190,000; inhibition, % at 50 µM; S. cerevisiae dse1pr::URA3 reporter, 5-FOA growth OD615, 2 d; analog-sensitive cbk1-as2 kinase mutant strain;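 active means inhibition above a set limit, 3 SD over mean compound inhibition, cut at about 8.4% in these data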;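 further: inhibition rescues growth on 5-FOA so higher OD means more RAM inhibition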
BB579 growth dn: yeast BB579 growth reduction in restrictive medium. S. cerevisiae BB579 growth, OD615, 48 h. inhibition, % at 10 µM. hit rate 0.51% among 140,000. AID 804;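 active means inhibition above a set limit, 3 SD over the mean compound inhibition, cut at about 44% in these data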
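test system = yeast BB579 (DeaD) | buffer or medium = restrictive CSMM-D medium | doses = single compound dose of 10 µM, 0.25% DMSO final | times = 4 h preincubation and 48 h exposure at 30 °C | technique = culture absorbance at 615 nm | benchmarks = amphotericin B 10 µg/mL, positive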
Each line names hits and unclear results; the compound was inactive in the other large screens. Rows were chosen to be rich in hits. Some 4.3% of all compounds tested hit in one or more screens of this group.

Cc1ccc(NC(=O)c2ccc(N/N=C/c3cccc(O)c3)c([N+](=O)[O-])c2)cc1	RAM network inh 9.0
CC1=CC(C)(C)N(S(=O)(=O)c2ccc(C)cc2)c2ccc(C)cc21	WT yeast gro inh 63.0
CC(C)(C)c1ccc(NC(=O)c2ccccc2)c([N+](=O)[O-])c1	WT yeast gro inh 66 (no result: Yeast lifespan up, BB579 growth dn)
Cc1csc(Sc2ccc(S(=O)(=O)N3CCCC3)cn2)n1	none (no result: Yeast lifespan up, BB579 growth dn)
CNC(=O)COc1ncnc2sccc12	none
O=C(COC(=O)C1CCN(/C=C/C(=O)C(F)(F)F)CC1)Nc1cccc(F)c1	none
Clc1ccc(OCCOCCN2CCc3ccccc3C2)c(Cl)c1	WT yeast gro inh 70
COC(=O)c1sc2nc(-c3ccco3)ccc2c1N	none
O=C(NCCCn1ccnc1)C(Cc1ccccc1)N1C(=O)c2ccccc2C1=O (centres undefined)	WT yeast gro inh 58
COc1ccc(CNC(=O)CN(C(=O)CCC(=O)Nc2ccccn2)c2cccc(C)c2)cc1	RAM network inh 10 (no result: Yeast lifespan up, BB579 growth dn)
NC(=S)n1[nH]c(-c2ccc([N+](=O)[O-])cc2)c(N=Nc2ccccc2[N+](=O)[O-])c1=O	none (no result: Yeast lifespan up, BB579 growth dn)
c1ccc(-c2ccc(-c3ccccn3)nn2)nc1	BB579 growth dn 68
Cc1cc(C)cc(N(C(=O)c2nsc(Cl)c2Cl)C(C(=O)NC2CCCC2)c2ccc(O)cc2)c1 (centres undefined)	none
CCCCCCCOc1ccc(-c2ccc(C#N)cn2)cc1	RAM network inh 10
CN(C)CCCN(C(=O)COc1ccc(Cl)cc1)c1nc2c(F)cccc2s1	none (no result: Yeast lifespan up, BB579 growth dn)
CCOC(=O)C1CCN(Cc2cnc(Oc3ccc(N)cc3)s2)CC1	none
CCOc1cccc(CNc2ccc(O)cc2)c1OCc1ccc(Cl)cc1Cl	WT yeast gro inh 66
CCCCCCN(C(=O)CCCCCN1C(=O)NC(c2ccc(Cl)cc2)C(C(=O)OCc2ccccc2)=C1C)C(C(=O)NCCCC)c1ccc(OCC(=O)OC)c(C(=O)OC)c1 (centres undefined)	RAM network inh 10
Cc1ccn2c(NC3CCCC3)c(-c3ccccn3)nc2c1	WT yeast gro inh 76.5 (no result: Yeast lifespan up, BB579 growth dn)
CCN(CC)C(=O)Cn1cnc2sc(C(=O)N3CCN(Cc4ccc5c(c4)OCO5)CC3)c(C)c2c1=O	none (no result: Yeast lifespan up, BB579 growth dn)
COC(=O)c1ccccc1Sc1c(/C=N/OC(=O)c2ccccc2)c(C(F)(F)F)nn1C	none
O=c1c2c3c(sc2ncn1/N=C/c1ccc([N+](=O)[O-])o1)CCCC3	Yeast lifespan up 65.3
COc1ccc(C2=NN(c3nc(-c4ccccc4)c(CC(=O)O)s3)C(c3ccco3)C2)cc1 (centres undefined)	Yeast lifespan up 31
CCOC(=O)c1cc2occc2n1CCCN1C(=O)c2ccccc2C1=O	RAM network inh 9.2
CC1CN(c2snnc2C=C2C(=O)OC(C)(C)OC2=O)CC(C)O1 (centres undefined)	none (no result: Yeast lifespan up, BB579 growth dn)
O=C(c1ccco1)N1N=C(c2cccs2)CC1c1ccc(F)cc1 (centres undefined)	none
CCC(=O)NC(c1cccs1)c1cc([N+](=O)[O-])c2cccnc2c1O (centres undefined)	none
COc1ccccc1NC(=S)NNC(=O)c1c(Cl)c(C)nn1C	WT yeast gro inh 65.2
N#CCCN(C(=O)COC(=O)c1ccc(CNS(=O)(=O)c2ccc(F)c(Cl)c2)cc1)c1ccc(F)cc1	RAM network inh 11.1
OCCN1CCN(c2cc(-c3ccccc3)c3ccccc3n2)CC1	none
O=c1[nH]cnc2c1c(-c1ccccc1)cn2-c1ccc(Br)cc1	WT yeast gro inh 71
Clc1ccc(-c2nc3cnccn3c2NC2CCCC2)cc1	WT yeast gro inh 68.1
O=C(N/N=C1\CC2CC=CC12)c1ccc(COc2ccccc2)cc1 (centres undefined)	BB579 growth dn 54.5
CC(Oc1ccc(Cl)cc1Cl)C(=O)NCCCCc1ccccc1 (centres undefined)	WT yeast gro inh 61.2
COc1cc(NC(=O)COC(C)=O)c(C)cc1[N+](=O)[O-]	none
Fc1ccc(C2c3cccn3CCN2C(=S)Nc2cccc(Br)c2)cc1 (centres undefined)	WT yeast gro inh 86 (no result: Yeast lifespan up, BB579 growth dn)
CSc1ccccc1NC(=O)COc1ccc(Cl)cc1Cl	none
Cc1ccc2nc(-c3ccc(NS(=O)(=O)c4ccc(F)cc4)cc3)sc2c1	BB579 growth dn 90.7
O=C(Nc1ccc(N2CCOCC2)c(Cl)c1)c1ccccc1F	none
CC(C)CC(COCc1cccc(Cl)c1)N1CCN(C(=O)c2cccc(C(F)(F)F)c2)CCC1=O (centres undefined)	none
Fc1ccc(NC(=S)NCCc2ccc(Cl)cc2)cc1	none
Cc1ccc2nc(N3C(=O)C(O)=C(C(=O)c4ccco4)C3c3cccs3)sc2c1 (centres undefined)	Yeast lifespan up 61
CCOC(=O)CNC(=O)N1CCCC(CNS(=O)(=O)Cc2ccccc2)C1 (centres undefined)	none (no result: Yeast lifespan up, BB579 growth dn)
C=CCc1cccc(CNc2nc3ccccc3n2CCC)c1O	WT yeast gro inh 59
Oc1cccc2c(NC(=S)Nc3ccc(SC(F)F)cc3)cccc12	WT yeast gro inh 65.0
COc1ccc(Cl)cc1N(CC(=O)NC(C(C)C)C(C)C)S(C)(=O)=O	none
CN(C)CCCN(C(=O)c1cccc(N2C(=O)CCC2=O)c1)c1nc2cc3c(cc2s1)OCO3	none (no result: Yeast lifespan up, BB579 growth dn)
CCC(C)c1ccc(NC(=O)COc2c(F)c(F)c(C(F)(F)F)c(F)c2F)cc1 (centres undefined)	WT yeast gro inh 70, RAM network inh 10
COc1ccccc1N1CCN(C(=O)c2ccc3c(Cl)c4c(nc3c2)CCCC4)CC1	Yeast lifespan up 28.1
Cc1ccc(Nc2cc(-n3nc(C)cc3C)ncn2)c(C)c1	RAM network inh 9.1
CCc1ccc(-c2nc(CN3CCC(C(=O)N4CCN(c5ccccc5)CC4)CC3)c(C)o2)cc1	WT yeast gro inh 66.1
COc1ccc(N(C(=O)C(C)C)S(=O)(=O)c2ccc(Cl)cc2)cc1	Yeast lifespan up 51
CCc1ccc(-c2nc(CN3CCC(C(=O)NCCN(CC)c4ccccc4)CC3)c(C)o2)cc1	WT yeast gro inh 71.1
O=C(NC1CCCC1)c1ncn[nH]1	none
Cc1ccccc1N1CCN(C2=NC(=O)/C(=C\c3cccs3)S2)CC1	WT yeast gro inh 64
COc1ccc(C(C(=O)NC2CCCC2)N(Cc2ccccc2)C(=O)c2nsc(Cl)c2Cl)cc1 (centres undefined)	WT yeast gro inh 63
CCOc1cc(C(=O)Nc2ccncc2)cc(OCC)c1OCC	none (no result: Yeast lifespan up, BB579 growth dn)
O=c1c2sccc2n(Cc2ccc(F)cc2)c(=O)n1-c1ccc(F)cc1	RAM network inh 10
Cc1ccc(O)c(C(=O)c2cc(C(=O)NCCc3ccccc3)c(=O)n(CCc3ccccc3)c2)c1	RAM network inh 8.9
NC(=O)c1sc2nc(-c3ccco3)ccc2c1N	BB579 growth dn 53
CNc1ccc(/C=C/C(=O)c2ccc(C)cc2)cc1[N+](=O)[O-]	none
CC(C)(C)NC(=O)CCCSc1nc2ccccc2s1	none (no result: Yeast lifespan up, BB579 growth dn)
CCN(CC)S(=O)(=O)c1ccc(C(=O)NNC(=O)C2CCN(S(=O)(=O)c3ccc(Cl)cc3)CC2)cc1	none
COc1ccccc1CNC(=O)C(CCSC)NS(=O)(=O)c1ccc2c(c1)oc(=O)n2C (centres undefined)	Yeast lifespan up 86.6
O=C(Nc1nc(COc2ccccc2)cs1)C12CC3CC(CC(C3)C1)C2	WT yeast gro inh 59, RAM network inh 9.4
CCCn1c2ccccc2c2cc(C(=O)O)ccc21	none
